The test system of data set [1] is Rattus norvegicus. In words: Compound was evaluated for the blood sugar lowering (hypoglycemic activity) in the glucose-primed rat at a dose of 100 mg/kg; Increase in blood sugar level. Type of data set: functional. An outline of the steps: (§1)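 Male Sprague–Dawley rats, 140–150 g, groups of six, fasted 16 h. Each rat got 100 mg glucose s.c. in 0.5 mL isotonic NaCl, then the test agent at once orally as an aqueous carboxymethylcellulose suspension (0.5 mL); controls got vehicle. At 2 h, under light ether, blood was taken by cardiac puncture. Glucose was read by Autoanalyzer (Hoffman method). Values are percent difference from vehicle controls.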

Data set [2] in a line: Dose that produces lethality in 50% (LD50) of male and female carworth farms CF-1 strain mice weighing 16-25 g oral (po) route of administration. It counts as ADME, organism-based. The settings on record: both, CF-1, mouse, in vivo. An outline of the steps: (§2)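 Four mice per dose level. Drug dissolved in distilled water and suspended in 0.5% carboxymethylcellulose or 0.5% gelatin, with pH adjusted by 1 N HCl or 1 N NaOH where the drug tolerated it. Doses logarithmically spaced, given orally or intraperitoneally. Mice observed 7 days after dosing. LD50 derived by the Bliss method, expressed in mg/kg.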

The nature of data set [3]: Lethality in 50% (LD50) of male and female CF-1 strain mice weighing 16-25g, intraperitoneal administration. The settings on record: both, CF-1, mouse, in vivo, ip. It counts as ADME, organism-based. In outline:
as §2

The test system of data set [4] is Monkey. In words: Evaluated in normal, fasted monkey for the percentage reduction in blood glucose level as compared to pretreatment blood glucose values at a dose of 60 mg of free base / kg body weight administered orally. It counts as functional, Cercopithecidae. In outline: (§3)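 Male and female rhesus monkeys (2–3 kg) were food-deprived, with water, for 18 h. Pretreatment blood was taken from the popliteal vein. Dosing was oral by stomach tube, with repeat sampling 5 h post-dose. Results are percent reduction in blood glucose relative to pretreatment values.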

The test system of data set [5] is Cavia porcellus. In words: Evaluated in normal, fasted guinea pig for the percentage reduction in blood glucose level as compared to pretreatment blood glucose values at a dose of 100 mg of free base / kg body weight administered orally. It counts as functional. An outline of the steps:
(§4)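 Male and female Hartley guinea pigs, 450–500 g, were food-deprived (water allowed) 18 h and split by sex into groups of four. A zero-time blood sample was taken by cardiac puncture, then drug was given, and blood was drawn again 5 h later. Percent reduction in blood glucose is relative to pretreatment values.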

Data set [6] concerns Rattus norvegicus. The data set is described as follows: Evaluated in glucose-primed, fasted rat for the percentage reduction in blood glucose level as compared to control groups at a dose of 25 mg of free base / kg body weight administered orally. Type of data set: functional. An outline of the steps:
as §1

The test system of data set [7] is Monkey. In words: Evaluated in normal, fasted monkey for the percentage reduction in blood glucose level as compared to pretreatment blood glucose values at a dose of 70 mg of free base / kg body weight administered orally. Type of data set: functional, Cercopithecidae. In outline: as §3
Data set [8] relates to Rattus norvegicus. In words: Evaluated in glucose-primed, fasted rat for the percentage reduction in blood glucose level as compared to control groups at a dose of 10 mg of free base / kg body weight administered orally. Type of data set: functional. In outline:
as §1

Data set [9] relates to Rattus norvegicus. In words: Compound was evaluated for the blood sugar lowering (hypoglycemic activity ) in the glucose-primed rat at a dose of 50 mg of base/kg. Type of data set: functional. In outline:
as §1

Data set [10] deals with Rattus norvegicus. The data set is described as follows: Evaluated in alloxanized, diabetic rat for the percentage reduction in blood glucose level as compared to pretreatment blood glucose values at a dose of 100 mg of free base / kg body weight administered orally. Type of data set: functional. In outline: (§5)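 Three days later, rats positive for urine glucose (reagent strip) formed groups of six. Tail-vein blood was taken before oral dosing and again at 5 h. Percent reduction is versus pretreatment glucose.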

Data set [11] relates to Rattus norvegicus. The data set is described as follows: Evaluated in alloxanized, diabetic rat for the percentage reduction in blood glucose level as compared to pretreatment blood glucose values at a dose of 200 mg of free base / kg body weight administered orally. It counts as functional. In outline:
as §5

Data set [12] is described as follows: Lethal dose required to produce 50% lethality in male and female carworth farms CF-1 strain mice weighing 16-25 g administered intraperitoneally. Type of data set: toxicity, organism-based. To be noted: both, CF-1, mouse, in vivo, ip. In outline:
as §2

The subject of data set [13] is Rattus norvegicus. The data set is described as follows: Evaluated in glucose primed, adrenalectomized rat for the percentage reduction in blood glucose level as compared to pretreatment blood glucose values at a dose of 25 mg of free base / kg body weight administered orally. Type of data set: functional. In outline: (§6)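 Male Sprague–Dawley rats were adrenalectomized 7 days before testing, fasted 16 h, and given 100 mg glucose s.c. per rat. Drug was given orally at once; controls received an equal volume of saline. Blood was taken by cardiac puncture after 2 h. Percent reduction in blood glucose is versus pretreatment values.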

Data set [14] in a line: (§7) Lethal dose required to produce 50% lethality in male and female carworth farms CF-1 strain mice weighing 16-25 g administered orally. The settings on record: both, CF-1, in vivo, po.
Data set [15] deals with Monkey. In words: Evaluated in normal, fasted monkey for the percentage reduction in blood glucose level as compared to pretreatment blood glucose values at a dose of 25 mg of free base / kg body weight administered orally. It counts as functional, Cercopithecidae. An outline of the steps:
as §3

The test system of data set [16] is Rattus norvegicus. The data set is described as follows: Evaluated in glucose-primed, fasted rat for the percentage reduction in blood glucose level as compared to control groups at a dose of 50 mg of free base / kg body weight administered orally. Type of data set: functional. In outline:
as §1

Data set [17] concerns Monkey. In words: Evaluated in normal, fasted monkey for the percentage reduction in blood glucose level as compared to pretreatment blood glucose values at a dose of 50 mg of free base / kg body weight administered orally. It counts as functional, Cercopithecidae. In outline: as §3
Data set [18] has as its system Cavia porcellus. In words: Evaluated in normal, fasted guinea pig for the percentage reduction in blood glucose level after 5 hr as compared to pretreatment blood glucose values at a dose of 100 mg of free base / kg body weight administered orally. It counts as functional. In outline:
as §4

The test system of data set [19] is Cavia porcellus. The data set is described as follows: Evaluated in normal, fasted guinea pig for the percentage reduction in blood glucose level after 5 hr as compared to pretreatment blood glucose values at a dose of 150 mg of free base / kg body weight administered orally. Type of data set: functional. In outline:
as §4

Data set [20] relates to Rattus norvegicus. The data set is described as follows: Evaluated in glucose primed, adrenalectomized rat for the percentage reduction in blood glucose level after 2 hr as compared to pretreatment blood glucose values at a dose of 10 mg of free base / kg body weight administered orally. Type of data set: functional. In outline: as §6
The subject of data set [21] is Rattus norvegicus. The data set is described as follows: Evaluated in glucose-primed, fasted rat for the percentage reduction in blood glucose level after 2 hr as compared to control groups at a dose of 250 mg of free base / kg body weight administered orally. Type of data set: functional. In outline:
as §1

Data set [22] has as its system Cavia porcellus. In words: Evaluated in normal, fasted guinea pig for the percentage reduction in blood glucose level after 5 hr as compared to pretreatment blood glucose values at a dose of 160 mg of free base / kg body weight administered orally. Type of data set: functional. In outline: as §4
Data set [23] relates to Monkey. The data set is described as follows: Evaluated in normal, fasted monkey for the percentage reduction in blood glucose level after 5 hr as compared to pretreatment blood glucose values at a dose of 20 mg of free base / kg body weight administered orally. Type of data set: functional, Cercopithecidae. An outline of the steps: as §3
In data set [24] the test system is Rattus norvegicus. In words: Evaluated in glucose primed, adrenalectomized rat for the percentage reduction in blood glucose level after 2 hr as compared to pretreatment blood glucose values at a dose of 20 mg of free base / kg body weight administered orally. Type of data set: functional. In outline:
as §6

Data set [25] relates to Rattus norvegicus. In words: Evaluated in glucose-primed, fasted rat for the percentage reduction in blood glucose level after 2 hr as compared to control groups at a dose of 10 mg of free base / kg body weight administered orally. It counts as functional. An outline of the steps:
as §1

Data set [26] has as its system Rattus norvegicus. The data set is described as follows: Evaluated in glucose-primed, fasted rat for the percentage reduction in blood glucose level after 2 h as compared to control groups at a dose of 25 mg of free base / kg body weight administered orally. It counts as functional. An outline of the steps: as §1
For data set [27], the system named is Monkey. In words: Evaluated in normal, fasted monkey for the percentage reduction in blood glucose level after 5 hr as compared to pretreatment blood glucose values at a dose of 40 mg of free base / kg body weight administered orally. It counts as functional, Cercopithecidae. An outline of the steps:
as §3

In data set [28] the test system is Cavia porcellus. The data set is described as follows: Evaluated in normal, fasted guinea pig for the percentage reduction in blood glucose level after 5 hr as compared to pretreatment blood glucose values at a dose of 125 mg of free base / kg body weight administered orally. Type of data set: functional. An outline of the steps:
as §4

Data set [29] relates to Rattus norvegicus. In words: Evaluated in glucose-primed, fasted rat for the percentage reduction in blood glucose level after 2 hr as compared to control groups at a dose of 500 mg of free base / kg body weight administered orally. It counts as functional. An outline of the steps:
as §1

Data set [30] deals with Rattus norvegicus. In words: Blood sugar lowering (hypoglycemic activity) in the glucose-primed rat at a dose of 100 mg/kg; Decrease in blood sugar level. Type of data set: functional. An outline of the steps:
as §1

The test system of data set [31] is Rattus norvegicus. The data set is described as follows: Evaluated in glucose-primed, fasted rat for the percentage reduction in blood glucose level as compared to control groups at a dose of 150 mg of free base / kg body weight administered orally. It counts as functional. An outline of the steps:
as §1

Data set [32] relates to Cavia porcellus. The data set is described as follows: Evaluated in normal, fasted guinea pig for the percentage reduction in blood glucose level as compared to pretreatment blood glucose values at a dose of 100 mg of free base / kg body weight administered orally.
In data set [33] the test system is Rattus norvegicus. In words: Evaluated in glucose-primed, fasted rat for the percentage reduction in blood glucose level as compared to control groups at a dose of 100 mg of free base / kg body weight administered orally. It counts as functional. An outline of the steps:
as §1

The nature of data set [34]: as §7. It counts as toxicity, organism-based. The settings on record: both, CF-1, mouse, in vivo, po. An outline of the steps: as §2
Data set [35] has as its system Rattus norvegicus. In words: Evaluated in alloxanized, diabetic rat for the percentage reduction in blood glucose level as compared to pretreatment blood glucose values at a dose of 150 mg of free base / kg body weight administered orally. Type of data set: functional. In outline: as §5
The nature of data set [36]: Dose that produces lethality in 50% (LD50) of male and female carworth farms CF-1 strain mice weighing 16-25 g intraperitoneal (ip) route of administration. It counts as ADME, organism-based. The settings on record: both, CF-1, mouse, in vivo. An outline of the steps: as §2
For data set [37], the system named is Rattus norvegicus. In words: Evaluated for the blood sugar lowering (hypoglycemic activity ) in the glucose-primed rat at a dose of 100 mg/kg. Type of data set: functional. An outline of the steps:
as §1

Values joined by “and” are separate entries in the source; they are usually repeats but may differ in a detail not shown here. Equal values may be shown once.

On to `Br.c1ccc(/N=C(\Nc2ccc(OCCN3CCCC3)cc2)c2ccccc2)cc1`, for which the Change in data set [1] turned out to be 35%. Also, the LD50 in [2] is 500 mg/kg; in [3] it was 117 mg/kg.
`Br.CC(C)N(CCCOc1ccc(N/C(=N\c2ccccc2)c2ccccc2)cc1)C(C)C`: the Reduction in data set [4] is 32.3%; in data set [5], 33.5% and 20%; in data set [6], 21.2%; in data set [7], 39%; in data set [8], 10.9%; in data set [10], 15%. The Reduction in data set [11] was found to be 21.5%; in data set [13], 30.6%; in data set [15] it was 0%; in data set [16], 32.2%; in data set [17] it was 26.5%. The Change in [9] is 32.2%. Moreover, the LD50 came to 140 mg/kg in data set [12] and 347 mg/kg in [14].
`Cc1ccc(S(=O)(=O)NC(=O)NN2CCCCCC2)cc1` [TOLAZAMIDE]: the Reduction in data set [18] came to 33.5%; in data set [19] it was 30.4%; in data set [20], 75.8%; in data set [21], 42.9%; in data set [22], 25%; in data set [23] it was 11%. Also, the Reduction is recorded as 85.6% in data set [24]; 28.1% in [25]; 50% in [26]; 0% in [10]; 26.7% in data set [27]; 26.7% in data set [28]. In data set [29], this compound registered a Reduction of 51.1%.
Take `Br.CC(C)N(CCOc1ccc(N/C(=N\c2ccccc2)c2ccccc2)cc1)C(C)C`: the Reduction in data set [4] was 45%; in data set [31], 32%; in data set [32], 10.6%; in data set [33] it was 31.2%; in data set [35], 37.3%; in [10], 16.5%. Further, the Reduction came out at 33.4% in data set [13], 0% in data set [15], 12.9% in [16] and 31.9% in [17]. In data set [30], this compound returned a Change of 31.2%. The figures for the LD50 in [34] and in [12] were 900 mg/kg and 273 mg/kg, respectively.
Consider `CC(C)N(CCc1ccc(/C(=N\c2ccccc2)Nc2ccccc2)cc1)C(C)C.Cl`, for which, in [30], the Change amounted to 32.4%. Also, the LD50 amounted to 160 mg/kg in data set [36] and 587 mg/kg in data set [2].
With `CC(C)N(CCOc1ccc(N/C(=N\c2cccc(C(F)(F)F)c2)c2ccccc2)cc1)C(C)C.Cl`, the Change in [37] came to 0%. Also, the LD50 in data set [2] was 1000 mg/kg; in data set [3], 400 mg/kg.

For the origin of these results see ChEMBL document CHEMBL1122033, “Chemistry and hypoglycemic activity of N-[[(Dialkylamino)alkoxy]phenyl]benzamidines” (J Med Chem, 1982).
